According to ChEMBL document CHEMBL1124861, “Thermodynamics of the interaction of inhibitors with the binding site of recombinant human renin” (J Med Chem, 1990):
*1 amine or outer side, *2 acyl side, *3 side chain or, on linkers, in order; H or OH if unused. Where a SMILES comes first, the peptide text is derived from it. [ ]: non-standard residue; d: D form. The star is where a group is joined. ξ: configuration not given here. Sta(3ξ) = CC(C)C[C@H](N[*:1])C(O)CC(=O)[*:2]; Sta = CC(C)C[C@H](N)[C@@H](O)CC(=O)O; Isovaleryl = CC(C)CC(=O)*

Molecular target: T1, Renin (Homo sapiens, UniProt P00797)
T1 sequence (P00797 whole entry): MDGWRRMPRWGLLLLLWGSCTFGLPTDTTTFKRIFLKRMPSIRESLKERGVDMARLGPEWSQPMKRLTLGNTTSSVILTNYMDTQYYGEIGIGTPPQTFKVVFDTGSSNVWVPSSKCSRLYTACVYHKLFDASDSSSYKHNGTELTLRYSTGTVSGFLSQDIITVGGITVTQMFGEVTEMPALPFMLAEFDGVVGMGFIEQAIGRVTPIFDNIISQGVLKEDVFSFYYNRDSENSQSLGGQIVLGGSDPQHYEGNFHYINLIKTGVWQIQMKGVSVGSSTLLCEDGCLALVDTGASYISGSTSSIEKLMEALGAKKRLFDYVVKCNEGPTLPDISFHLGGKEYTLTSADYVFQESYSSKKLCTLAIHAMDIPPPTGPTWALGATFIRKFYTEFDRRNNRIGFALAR
Assay: Dissociation constant (Kd) of renin inhibitor was determined over a temperature range of 8-37 degree by the fluorescence displacement assay
Summary of the method: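 Recombinant human renin, purified, with stock concentration set by amino acid analysis. Competitive displacement of a dansylated fluorescent peptide inhibitor, read on a spectrofluorometer in ratio mode at 8–37 °C. Unlabeled-inhibitor Kd was calculated from probe Kd, probe concentration, fraction of probe bound, total inhibitor and enzyme concentrations. Duplicates were run at two inhibitor concentrations, and van't Hoff plots were built.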

Kd | Molecule
29 nM | CC(=O)N1CCC[C@H]1C(=O)N[C@@H](Cc1ccccc1)C(=O)N[C@@H](Cc1c[nH]cn1)C(=O)N[C@H](CN[C@@H](Cc1ccccc1)C(N)=O)Cc1ccccc1
204 nM | CC[C@H](C)[C@H](NC(=O)C[C@H](O)[C@H](CC(C)C)NC(=O)[C@H](Cc1cnc[nH]1)NC(=O)[C@H](Cc1ccccc1)NC(C)=O)C(N)=O (Ac-FH[Sta]I-NH2)
98 nM | CC[C@H](C)[C@H](NC(=O)C[C@H](O)[C@H](CC(C)C)NC(=O)[C@H](Cc1c[nH]cn1)NC(=O)[C@H](Cc1ccccc1)NC(=O)[C@@H]1CCCN1C(C)=O)C(N)=O (Ac-PFH[Sta]I-NH2)
1.7 nM | CC[C@H](C)[C@H](NC(=O)CC(O)[C@H](CC(C)C)NC(=O)[C@H](Cc1c[nH]cn1)NC(=O)[C@H](Cc1ccccc1)NC(=O)[C@@H]1CCCN1C(=O)[C@H](Cc1c[nH]cn1)NC(=O)CC(C)C)C(=O)N[C@@H](Cc1ccccc1)C(N)=O (stereo partly drawn) (Isovaleryl-HPFH[Sta(3ξ)]IF-NH2)
5.4 nM | CC[C@H](C)[C@H](NC(=O)[C@@H](C[C@H](O)[C@H](CC(C)C)NC(=O)[C@H](Cc1cnc[nH]1)NC(=O)[C@H](Cc1ccccc1)NC(=O)[C@@H]1CCCN1C(C)=O)C(C)C)C(N)=O
23 nM | CC[C@H](C)[C@H](NC(=O)C[C@H](O)[C@H](CC(C)C)NC(=O)[C@H](Cc1c[nH]cn1)NC(=O)[C@H](Cc1ccccc1)NC(=O)[C@@H]1CCCN1C(=O)[C@H](Cc1c[nH]cn1)NC(C)=O)C(N)=O (Ac-HPFH[Sta]I-NH2)
370 nM | CC[C@H](C)[C@H](NC(=O)[C@@H](C[C@H](O)[C@H](CC(C)C)NC(=O)[C@H](Cc1cnc[nH]1)NC(=O)[C@H](Cc1ccccc1)NC(C)=O)C(C)C)C(N)=O
8 nM | CC[C@H](C)[C@H](NC(=O)[C@@H](NC[C@H](CC(C)C)NC(=O)[C@H](Cc1c[nH]cn1)NC(=O)[C@H](Cc1ccccc1)NC(=O)[C@@H]1CCCN1C(=O)[C@H](Cc1c[nH]cn1)NC(=O)[C@@H]1CCCN1)C(C)C)C(=O)N[C@@H](Cc1c[nH]cn1)C(=O)N[C@@H](CCCCN)C(=O)O
2.5 nM | CCC(C)CNC(=O)[C@H](Cc1ccccc1)NC[C@H](Cc1ccccc1)NC(=O)[C@H](Cc1cnc[nH]1)NC(=O)[C@H](Cc1ccccc1)NC(=O)[C@@H]1CCCN1C(C)=O (stereo partly drawn)
1000 nM | CC[C@H](C)[C@H](NC(=O)[C@@H](C[C@H](O)[C@H](CC(C)C)NC(=O)[C@H](Cc1c[nH]cn1)NS(=O)(=O)c1cccc2c(N(C)C)cccc12)C(C)C)C(=O)NCc1ccccn1
220 nM | CC(=O)N[C@@H](Cc1ccccc1)C(=O)N[C@@H](Cc1c[nH]cn1)C(=O)N[C@H](CN[C@@H](Cc1ccccc1)C(N)=O)Cc1ccccc1
1.3 nM | CC[C@H](C)[C@H](NC(=O)[C@@H](C[C@H](O)[C@H](CC(C)C)NC(=O)[C@H](Cc1c[nH]cn1)NC(=O)[C@H](Cc1ccccc1)NC(=O)[C@H]1CCCN1C(C)=O)C(C)C)C(N)=O
810 nM | H-PHPFHFFIHK-OH
